Among the data in ChEMBL document CHEMBL1130202, “Biologically active heteroarotinoids exhibiting anticancer activity and decreased toxicity” (J Med Chem, 1997) are Relative activity values, retold here.

In the experiment the test system is CC-B. Kind of experiment: Relative transcriptional activation activity relative to t-RA. The format is functional, Homo sapiens. A digest of the protocol: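 CC-B reporter cells (CC-1 cervical line carrying a CAT gene under a RARE with a tk promoter) were seeded at 4×10^5 cells/well in MEM with nonessential amino acids, pyruvate and 10% FBS, the serum lots having negligible t-RA by HPLC. Triplicate cultures were screened at 10^-6 M with 0.1% DMSO final. After 48 h, CAT activity ([3H]acetyl-CoA) per mg protein was taken as treated/control and expressed relative to t-RA. Average of three experiments.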
Molecule `CCOC(=O)c1ccc(/C=C(\C)c2ccc3c(c2)C(C)(C)CCO3)cc1` yielded a Relative activity of 35.7.
As for `COC(=O)c1ccc(C(=O)Oc2c(C)cc3c(c2C)C(C)(C)CC(=O)O3)cc1`, the Relative activity is on record as 29.
As for `C/C(=C\c1ccc(C(=O)O)cc1)c1ccc2c(c1)C(C)(C)CO2`, the figure is 46.
As for `CCCCCCCCC1CCc2cc(/C(C)=C/c3ccc(C(=O)OCC)cc3)ccc2S1` (stereo unspecified), the figure is 43; as for `CC1(C)CCOc2ccc(C(=O)Oc3ccc(/C=N\N=C(/N)S)cc3)cc21`, 33; as for `CCOC(=O)c1ccc(OC(=O)c2ccc3c(c2)C(C)(C)CCN3C)cc1`, 54.
As for `CC(/C=C/C=C(\C)c1ccc2c(c1)C(C)(C)CS2)=C\C(=O)O`, the figure is 50; as for `CCOC(=O)c1ccc(/C=C(\C)c2ccc3c(c2)C(C)(C)CCS3)cc1`, 51; as for `C/C(=C\c1ccc(C(=O)O)cc1)c1ccc2c(c1)C(C)(C)CS2`, 56.
Take `CCOC(=O)c1ccc(OC(=O)c2ccc3c(c2)C(C)(C)CCO3)cc1`: the Relative activity is 40.
As for `CCOC(=O)c1ccc(/C=C(\C)c2ccc3c(c2)CC[C@@H](CC)[S+]3[O-])cc1` (stereo partly specified), the figure is 35.8.
